Laboratory results: ChEMBL document CHEMBL1125460, “Antimalarial activity of new dihydroartemisinin derivatives. 5. Sugar analogues” (J Med Chem, 1992)
Converted amounts (≈) assume the structure as drawn.

What was measured:
Plasmodium falciparum [1] = assay: In vitro antimalarial activity against Plasmodium falciparum Indochina W2; type: functional, organism-based
Outline: (§1)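 Compound dissolved in DMSO and 70% ethanol, then diluted in RPMI 1640 with 10% human plasma and tested over (1.56-100) × 10^-9 M. Parasites at 0.5% parasitemia, 1% hematocrit, incubated 24 h with compound before [3H]hypoxanthine was added, then a further 18 h. Read-out is [3H]hypoxanthine uptake. IC50 obtained by nonlinear regression of concentration-response data.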

Plasmodium falciparum [2] = assay: In vitro antimalarial activity against Plasmodium falciparum D6 Sierra Leone; type: functional, organism-based; outline: as §1
Plasmodium berghei [3] = assay: Antimalarial activity for Plasmodium berghei infected mice (Mus musculus) (n=5) at 20 mg/kg/day; type: functional
Plasmodium berghei [4] = assay: Antimalarial activity for Plasmodium berghei infected mice (Mus musculus) (n=5) at 320 mg/kg/day; type: functional
Plasmodium berghei [5] = assay: Antimalarial activity for Plasmodium berghei infected mice (Mus musculus) (n=5) at 80 mg/kg/day; type: functional

Structure (SMILES)	IC50 (Plasmodium falciparum [1])	IC50 (Plasmodium falciparum [2])	No. of mice cured (Plasmodium berghei [3])	No. of mice cured (Plasmodium berghei [4])	No. of mice cured (Plasmodium berghei [5])
C[C@H]1[C@@H](O[C@@H]2O[C@H](CO)[C@@H](O[C@@H]3O[C@H](CO)[C@@H](O)[C@H](O)[C@H]3O)[C@H](O)[C@H]2O)O[C@@H]2O[C@@]3(C)CC[C@H]4[C@H](C)CC[C@@H]1[C@@]24OO3	0.171 µg/mL (≈ 0.281 µM)	0.71 µg/mL (≈ 1.17 µM)			
C[C@H]1[C@@H](O[C@@H]2O[C@H](CO)[C@@H](O)[C@H](O)[C@H]2O)O[C@@H]2O[C@@]3(C)CC[C@H]4[C@H](C)CC[C@@H]1[C@@]24OO3	0.0341 µg/mL (≈ 0.0763 µM)	0.121 µg/mL (≈ 0.272 µM)			
C[C@H]1[C@@H](O[C@@H]2O[C@H](CO)[C@H](O)[C@H](O)[C@H]2O)O[C@@H]2O[C@@]3(C)CC[C@H]4[C@H](C)CC[C@@H]1[C@@]24OO3	0.0356 µg/mL (≈ 0.0797 µM)	0.0131 µg/mL (≈ 0.0294 µM)			
CC(=O)O[C@@H]1[C@@H](OC(C)=O)[C@@H](C)O[C@H](COC(=O)CO[C@H]2O[C@@H]3O[C@@]4(C)CC[C@H]5[C@H](C)CC[C@@H]([C@H]2C)[C@@]35OO4)[C@H]1OC(C)=O	0.00019 µg/mL (≈ 0.000302 µM)	0.00248 µg/mL (≈ 0.00394 µM)	0	5	0
C[C@H]1[C@@H](O[Si](C)(C)C)O[C@@H]2O[C@@]3(C)CC[C@H]4[C@H](C)CC[C@@H]1[C@@]24OO3	0.00042 µg/mL (≈ 0.00118 µM)	0.00111 µg/mL (≈ 0.00311 µM)	1	4	5
C[C@@H]1CC[C@H]2[C@@H](C)C(=O)O[C@@H]3O[C@@]4(C)CC[C@@H]1[C@]32OO4 [ARTEMISININ]	0.00068 µg/mL (≈ 0.00241 µM)				
